Assay results: the RNAGym collection of RNA variant scans (doi:10.1002/anie.201605470)

B1: Osa-1-4 twister ribozyme (parent)
chain: CCGCCUAACACUGCCAAUGCCGGUCCCAAGCCCGGAUAAAAGUGGAGGGGGCGG

Variants of: B1
Experiment: self-cleavage, relative activity (ratio to wild type); higher = more cleavage; co-transcriptional
Outline: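 A DNA template for a 54-nucleotide Oryza sativa twister ribozyme was synthesised with 97 % wild-type base and 1 % of each other base at the 48 positions downstream of the cleavage site. It was transcribed in vitro for 2 h at 37 °C, allowing co-transcriptional self-cleavage, then reverse-transcribed with a template-switching oligonucleotide, PCR-amplified and deep-sequenced. Cleavage status was scored from reads with or without upstream sequence. Relative activity is fraction cleaved normalised to wild type.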

Row | Variant | self-cleavage
1 | CCGCCUAACACUGCCAAUGCCGGUCCCAAGCUCGGAUAAGAGUGGAGGGGGCGG [A40G C32U] | 0.09
2 | CCGCCUAACACUGCCAAUGCCGGUCCCAAGCGCGGAUAAGAGUGGAGGGGGCGG [A40G C32G] | 0.1
3 | CCGCCUAACACUGCCAAUGCCGGUCCCAAGCACGGAUAAGAGUGGAGGGGGCGG [A40G C32A] | 0.06
4 | CCGCCUAACACUGCCAAUGCCGGGCCCAAGCCCGGAUAAGAGUGGAGGGGGCGG [A40G U24G] | 0.02
5 | CCGCCUAACACUGCCAAUGCCGGACCCAAGCCCGGAUAAGAGUGGAGGGGGCGG [A40G U24A] | 0.07
6 | CCGCCUAACACUGCCAAUGCCGGCCCCAAGCCCGGAUAAGAGUGGAGGGGGCGG [A40G U24C] | 0.08
7 | CCGCCUAACACUGCCAAUGCCGGUCCCAAUCCCGGAUAAGAGUGGAGGGGGCGG [A40G G30U] | 0.05
8 | CCGCCUAACACUGCCAAUGCCGGUCCCAAACCCGGAUAAGAGUGGAGGGGGCGG [A40G G30A] | 0.03
9 | CCGCCUAACACUGCCAAUGCCGGUCCCAACCCCGGAUAAGAGUGGAGGGGGCGG [A40G G30C] | 0.04
10 | CCGCCUAACACUGCCAAUGCCGGUCCCAAGCCCGGAUAAGAGUGGAGGGGGAGG [A40G C52A] | 0.52
11 | CCGCCUAACACUGCCAAUGCCGGUCCCAAGCCCGGAUAAGAGUGGAGGGGGGGG [A40G C52G] | 0.65
12 | CCGCCUAACACUGCCAAUGCCGGUCCCAAGCCCGGAUAAGAGUGGAGGGGGUGG [A40G C52U] | 0.94
13 | CCGCCUAACACUGCCAAUGCCGGUCCCAAGCCCGGAUAAGAGUGGAGGGGGCGU [A40G G54U] | 0.46
14 | CCGCCUAACACUGCCAAUGCCGGUCCCAAGCCCGGAUAAGAGUGGAGGGGGCGC [A40G G54C] | 0.26
15 | CCGCCUAACACUGCCAAUGCCGGUCCCAAGCCCGGAUAAGAGUGGAGGGGGCGA [A40G G54A] | 0.3
16 | CCGCCUAACACUGCCAAUGCCGGUCCCAAGCCCGCAUAAGAGUGGAGGGGGCGG [A40G G35C] | 0.12
17 | CCGCCUAACACUGCCAAUGCCGGUCCCAAGCCCGAAUAAGAGUGGAGGGGGCGG [A40G G35A] | 0.71
18 | CCGCCUAACACUGCCAAUGCCGGUCCCAAGCCCGUAUAAGAGUGGAGGGGGCGG [A40G G35U] | 0.69
19 | CCGCCUAACACUGCCAAUGCCGGUCCAAAGCCCGGAUAAGAGUGGAGGGGGCGG [A40G C27A] | 0.11
20 | CCGCCUAACACUGCCAAUGCCGGUCCUAAGCCCGGAUAAGAGUGGAGGGGGCGG [A40G C27U] | 0.11
21 | CCGCCUAACACUGCCAAUGCCGGUCCGAAGCCCGGAUAAGAGUGGAGGGGGCGG [A40G C27G] | 0.09
22 | CCGCCUAACACUGCCAAUGCCGGUCCCAAGCCCUGAUAAGAGUGGAGGGGGCGG [A40G G34U] | 0.22
23 | CCGCCUAACACUGCCAAUGCCGGUCCCAAGCCCAGAUAAGAGUGGAGGGGGCGG [A40G G34A] | 0.44
24 | CCGCCUAACACUGCCAAUGCCGGUCCCAAGCCCCGAUAAGAGUGGAGGGGGCGG [A40G G34C] | 0.2

Row | Variant | self-cleavage
25 | CCGCCUAACACUGCCAAUGCCGGUCCCAAGCCCGGAUAAGAGUCGAGGGGGCGG [A40G G44C] | 0.64
26 | CCGCCUAACACUGCCAAUGCCGGUCCCAAGCCCGGAUAAGAGUAGAGGGGGCGG [A40G G44A] | 0.21
27 | CCGCCUAACACUGCCAAUGCCGGUCCCAAGCCCGGAUAAGAGUUGAGGGGGCGG [A40G G44U] | 0.38
28 | CCGCCUAACACUGCCAAUGCCGGUCCCAAGCCCGGAUAAGAGUGCAGGGGGCGG [A40G G45C] | 0.07
29 | CCGCCUAACACUGCCAAUGCCGGUCCCAAGCCCGGAUAAGAGUGAAGGGGGCGG [A40G G45A] | 0.09
30 | CCGCCUAACACUGCCAAUGCCGGUCCCAAGCCCGGAUAAGAGUGUAGGGGGCGG [A40G G45U] | 0.07
31 | CCGCCUAACACUGCCAAUGCCGGUCUCAAGCCCGGAUAAGAGUGGAGGGGGCGG [A40G C26U] | 0.13
32 | CCGCCUAACACUGCCAAUGCCGGUCGCAAGCCCGGAUAAGAGUGGAGGGGGCGG [A40G C26G] | 0.14
33 | CCGCCUAACACUGCCAAUGCCGGUCACAAGCCCGGAUAAGAGUGGAGGGGGCGG [A40G C26A] | 0.05
34 | CCGCCUAACACUGCCAAUGCGGGUCCCAAGCCCGGAUAAGAGUGGAGGGGGCGG [A40G C21G] | 0.08
35 | CCGCCUAACACUGCCAAUGCUGGUCCCAAGCCCGGAUAAGAGUGGAGGGGGCGG [A40G C21U] | 0.79
36 | CCGCCUAACACUGCCAAUGCAGGUCCCAAGCCCGGAUAAGAGUGGAGGGGGCGG [A40G C21A] | 0.25
37 | CCGCCUAACACUGCCAAUUCCGGUCCCAAGCCCGGAUAAGAGUGGAGGGGGCGG [A40G G19U] | 0.11
38 | CCGCCUAACACUGCCAAUCCCGGUCCCAAGCCCGGAUAAGAGUGGAGGGGGCGG [A40G G19C] | 0.07
39 | CCGCCUAACACUGCCAAUACCGGUCCCAAGCCCGGAUAAGAGUGGAGGGGGCGG [A40G G19A] | 0.18
40 | CCGCCUAACACUUCCAAUGCCGGUCCCAAGCCCGGAUAAGAGUGGAGGGGGCGG [A40G G13U] | 0.02
41 | CCGCCUAACACUACCAAUGCCGGUCCCAAGCCCGGAUAAGAGUGGAGGGGGCGG [A40G G13A] | 0.06
42 | CCGCCUAACACUCCCAAUGCCGGUCCCAAGCCCGGAUAAGAGUGGAGGGGGCGG [A40G G13C] | 0.03
43 | CCGCCUAACACUGCCAAUGCCGGUGCCAAGCCCGGAUAAGAGUGGAGGGGGCGG [A40G C25G] | 0.06
44 | CCGCCUAACACUGCCAAUGCCGGUUCCAAGCCCGGAUAAGAGUGGAGGGGGCGG [A40G C25U] | 0.14
45 | CCGCCUAACACUGCCAAUGCCGGUACCAAGCCCGGAUAAGAGUGGAGGGGGCGG [A40G C25A] | 0.06
46 | CCGCCUAACACUGCCAAUGCCGGUCCCAAGCCCGGAUAAGAGUGGAUGGGGCGG [A40G G47U] | 0.1
47 | CCGCCUAACACUGCCAAUGCCGGUCCCAAGCCCGGAUAAGAGUGGACGGGGCGG [A40G G47C] | 0.06
48 | CCGCCUAACACUGCCAAUGCCGGUCCCAAGCCCGGAUAAGAGUGGAAGGGGCGG [A40G G47A] | 0.11
